Assay results: ChEMBL document CHEMBL1944638, “Quinol derivatives as potential trypanocidal agents” (Bioorg Med Chem, 2012)
pEC50: −log10 of the molar value.

Assays:
[1] = Selectivity ratio of EC50 for human MRC5 cells to EC50 for blood stream form of Trypanosoma brucei; type: ADME, cell-based; details: read-out: Ratio EC50
Procedure, shortened: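 Ratio of EC50 in human MRC5 cells over EC50 in bloodstream-form T. brucei, both from 96-well HTS whole-cell assays. Each EC50 is the arithmetic mean of independent determinations, reported with SD and number of repeats.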

[2] = test system: Trypanosoma brucei; assay: Antitrypanosomal activity against blood stream form of Trypanosoma brucei after 69 hrs by resazurin-based fluorescence assay; type: functional, organism-based
Procedure, shortened: (§1)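 96-well HTS whole-cell assay against bloodstream-form T. brucei and human MRC5 cells. EC50 values are the arithmetic mean of independent determinations, with SD and number of repeats. Species selectivity is EC50 (MRC5)/EC50 (T. brucei).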

[3] = test system: MRC5; assay: Cytotoxicity against human MRC5 cells after 3 days by resazurin-based fluorescence assay; type: cell-based; details: MRC5, 72 h; procedure, shortened: as §1

Compound | selectivity ratio [1] | pEC50 [2] | pEC50 [3]
O=C1C=CC(O)(c2cc3ccccc3n2S(=O)(=O)c2ccc(CCC(=O)N3CCOCC3)cc2)C=C1 | 2 | – | –
O=C1C=CC(O)(c2cc3ccccc3n2S(=O)(=O)c2ccc(CCCN3CCOCC3)cc2)C=C1 | 3 | – | –
O=C1C=CC(O)(c2cc3cnccc3n2S(=O)(=O)c2ccccc2)C=C1 | 2 | – | –
O=C1C=CC(O)(c2cn(CCC(=O)Nc3ccccc3)nn2)C=C1 | 7 | – | –
Nc1nc(N)nc(NCCCOC(=O)CCc2ccc(S(=O)(=O)n3c(C4(O)C=CC(=O)C=C4)cc4ccccc43)cc2)n1 | 2.7 | – | –
Nc1nc(N)nc(NCCCNC(=O)CCc2ccc(S(=O)(=O)n3c(C4(O)C=CC(=O)C=C4)cc4ccccc43)cc2)n1 | 5.6 | – | –
O=C1C=CC(O)(c2cc3ccccc3n2S(=O)(=O)c2ccc(CCC(=O)O)cc2)C=C1 | 4.5 | – | –
O=C1C=CC(O)(c2nc3ccccc3s2)C=C1 | 2 | 7.11 | 6.74
O=C1C=CC(O)(c2cn(-c3ccc4ncsc4c3)nn2)C=C1 | 3 | – | –
CN1CCN(C(=O)CCc2ccc(S(=O)(=O)n3c(C4(O)C=CC(=O)C=C4)cc4ccccc43)cc2)CC1 | 3 | – | –
O=C1C=CC(O)(c2ccccc2)C=C1 | 2 | 6.12 | 5.77
C#CC1(O)C=CC(=O)C=C1 | 1 | – | –
COC(=O)CCc1ccc(S(=O)(=O)n2c(C3(O)C=CC(=O)C=C3)cc3ccccc32)cc1 | 2 | – | –
CCOC(=O)Nc1ccc(S(=O)(=O)n2c(C3(O)C=CC(=O)C=C3)cc3ccccc32)cc1 | 2 | – | –
Cc1ccc(S(=O)(=O)n2c(C3(O)C=CC(=O)C=C3)cc3ccncc32)cc1 | 2 | – | –
O=C1C=CC(O)(C#Cc2ccc(CC(=O)Nc3ccccc3)cc2)C=C1 | 0.3 | – | –
CN1CCN(CCCc2ccc(S(=O)(=O)n3c(C4(O)C=CC(=O)C=C4)cc4ccccc43)cc2)CC1 | 3 | – | –
O=C1C=CC(O)(c2cc3ccccc3n2S(=O)(=O)c2ccc(CCCO)cc2)C=C1 | 2 | – | –
COc1ccc(-n2cc(C3(O)C=CC(=O)C=C3)nn2)cc1 | 2 | 6.89 | 6.51
Oc1ccc(-c2nc3ccccc3s2)cc1 | – | < 4.30 | < 4.30
COc1ccc(Cn2cc(C3(O)C=CC(=O)C=C3)nn2)cc1 | 3 | – | –
O=C1C=CC(O)(c2cc3ccccc3n2S(=O)(=O)c2ccccc2)C=C1 | 2 | 7.28 | 6.96
O=C1C=CC(O)(c2nc3ccccc3s2)C(Cl)=C1 (configuration not stated) | 1 | – | –
O=C1C=CC(O)(c2cc3ccc(F)cc3n2S(=O)(=O)c2ccccc2)C=C1 | 2 | 7.00 | 6.77
CC(=O)NCCc1ccc(S(=O)(=O)n2c(C3(O)C=CC(=O)C=C3)cc3ccccc32)cc1 | 3 | – | –
CC(=O)OC[C@H]1O[C@@H](n2cc(C3(O)C=CC(=O)C=C3)nn2)[C@H](OC(C)=O)[C@@H](OC(C)=O)[C@H]1OC(C)=O | > 5 | – | –
Nc1nc(N)nc(-n2cc(C3(O)C=CC(=O)C=C3)nn2)n1 | > 8 | – | < 4.30
N=C(N)c1ccc(-n2cc(C3(O)C=CC(=O)C=C3)nn2)cc1 | > 5 | – | < 4.30
CS(=O)(=O)c1ccc(S(=O)(=O)n2c(C3(O)C=CC(=O)C=C3)cc3ccccc32)cc1 | 2 | – | –
